High-throughput results from PubChem.
A selection: hits, their analogues and other compounds. The true share with any hit is near 9%.
M1 ag – agonists of M1 muscarinic receptor | CHO-M1 cells, Fluo-4 calcium fluorescence, agonist mode; active compounds read high | 64,000 compounds, 3% hits | AID 626 | B-score at 10 µM;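 active = fluorescence rise, raw or as B-score row- and column-corrected plate score, outside the 99.7% band of its plate's samples, either direction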
M1 antag – M1 muscarinic receptor (rat) antagonism; CHO-M1 cells, Fluo-4 calcium, ACh EC80 antagonist mode; active compounds read low; B-score at 10 µM; 64,000 compounds, 3.4% hits; AID 628;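 active = calcium fluorescence response, raw or row-and-column corrected B-score, differing from the plate sample mean either way at a set confidence level, mostly lower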
AP complement – orthogonal test for alternative complement pathway inhibitors. inhibition, % at 5 µM. Human serum alternative complement pathway, LPS-coated ELISA, C3 deposition; tested in compound mixtures. 62,000 compounds, 0.08% hits;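 active = inhibition above 30% in each of the two pooled mixtures holding the compound, so the lower value exceeds 30%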
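Test system – human serum alternative complement pathway, C3 deposition on LPS-coated wells · Buffer or medium – diluted human serum in Mg2+-EGTA GVB++ · Compound dosing – 5 µM each compound, pools of ten, 50 µM per pool · Schedule – 1 h serum-compound exposure at 37 °C · Measured by – Anti-C3 ELISA, OD 450 nm · Read-out basis – percent inhibition of C3 deposition onto LPS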
D1 allo mod – allosterically modulates the human D1 dopamine receptor | P21728 | B-score at 10 µM | HEK293 D1, CRE-luciferase, dopamine EC30 potentiation; actives deviate in either direction | 58,000 compounds, 5.9% hits | AID 641;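 active = luminescence count or its row- and column-corrected plate score outside the 99.7% band of the plate's sample wells, on either side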
mHtt clearance – compounds clearing mutant huntingtin protein; inhibition, % at 1.5 µM; 47,000 compounds, 0.42% hits; HeLa Exon1htt(103Q)mCFP, aggregate imaging; zero = plate's median compound well; AID 853;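 active = inhibition of aggregate fluorescence above about 70%, also judged a hit by eye on the cell image, limit read from the data, passing the limit was not always enough; inconclusive = no rule stated for this call; inactive = not judged a hit on image review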;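 also: cells exposed to compound for three days before fixation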
M1 agonist conf – confirmation of rat M1 muscarinic receptor agonists | fluorescence change (max-min) at 10 µM | CHO-M1 cells, Fluo-4 calcium fluorescence, agonist mode; actives lie on both sides | shares compounds with M1 ag | 1,700 compounds, 19% hits | AID 1488;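 active = fluorescence change differs from the solvent-only DMSO control mean at a set confidence level in both duplicate runs; inconclusive = differs from solvent-only control mean in just one of two runs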;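 also: an EC20 dose of acetylcholine follows compound addition during the same imaging run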
M4 ag counter – counter-screen for M1 agonists: activity at rat M4 receptor | shares compounds with M1 ag | CHO M4/Gqi5 cells, Fluo-4 calcium fluorescence, agonist mode; actives lie on both sides | fluorescence change (max-min) at 10 µM | 1,700 compounds, 9% hits | AID 1741;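 active = fluorescence change differing from the plate's solvent-only control wells at 99.7% confidence in both duplicates, whether higher or lower; inconclusive = differs from solvent controls in only one of two duplicates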
Target sequence (P08485 whole entry, looked up): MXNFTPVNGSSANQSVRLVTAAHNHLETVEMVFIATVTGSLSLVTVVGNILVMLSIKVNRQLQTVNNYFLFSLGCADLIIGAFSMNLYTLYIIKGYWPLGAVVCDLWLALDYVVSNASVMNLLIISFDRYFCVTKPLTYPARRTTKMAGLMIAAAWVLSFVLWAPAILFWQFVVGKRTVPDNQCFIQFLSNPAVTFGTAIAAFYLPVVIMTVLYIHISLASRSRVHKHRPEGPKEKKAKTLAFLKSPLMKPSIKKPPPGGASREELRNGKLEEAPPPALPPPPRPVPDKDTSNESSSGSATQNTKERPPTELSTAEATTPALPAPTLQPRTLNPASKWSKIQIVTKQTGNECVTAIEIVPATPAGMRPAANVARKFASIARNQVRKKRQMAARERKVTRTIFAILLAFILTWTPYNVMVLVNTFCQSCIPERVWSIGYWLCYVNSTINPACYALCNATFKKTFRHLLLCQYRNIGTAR
Each line names hits and unclear results; the compound was inactive in the other large screens (follow-up assays come after a bar, where shown).

COc1ccc(C2(CNC(=O)CCC(=O)O)CCCC2)cc1OC	none (no result: M1 ag, M1 antag, AP complement, D1 allo mod)
C=CCc1ccccc1OCC(O)CN1CCN(c2ccc(C)cc2)CC1 (centres undefined)	none (no result: D1 allo mod)
NC(=O)CSc1nnc(-c2cccnc2)n1CCc1ccccc1	none (no result: mHtt clearance)
CN(CC(=O)NCCC1=CCCCC1)S(=O)(=O)c1ccc2c(c1)CCC(=O)N2	none
Cc1ccc(C)c2[nH]c(=O)c(CCNC(=O)C(C)(C)C)cc12	mHtt clearance inconclusive
COc1ccc(-n2c(O)c(/C=N/n3cnnc3)c3ccccc3c2=O)cc1	M1 ag 14.8 (no result: mHtt clearance) | M1 agonist conf 164 | M4 ag counter inactive
Nc1nc(CSc2n[nH]c(-c3ccccc3)n2)nc(Nc2ccccc2)n1	M1 ag 2.21 (no result: mHtt clearance) | M1 agonist conf -42.4 | M4 ag counter inactive
N#Cc1ccc(NC(=O)Nc2ccc(Cl)cc2)cc1	M1 ag 3.1 (no result: mHtt clearance) | M1 agonist conf inactive | M4 ag counter inactive
Cc1nnc(NC(=O)C2C3C=CC(O3)C2C(=O)O)s1 (centres undefined)	M1 ag 3.36 | M1 agonist conf inconclusive | M4 ag counter inactive
CCOc1ccc(C(C)=O)cc1Cn1nc(C(=O)O)c2ccccc2c1=O	none (no result: mHtt clearance)
CC(C)(C)OC(=O)N1Cc2ccccc2C[C@H]1C(=O)O	none (no result: D1 allo mod)
COCCN1C(=O)C(CC(=O)Nc2ccc(C(C)=O)cc2)SC1=Nc1ccccc1 (centres undefined)	M1 ag 3.86 | M1 agonist conf inconclusive | M4 ag counter inactive
COc1ccc(N2CCN(C(=O)c3ccc(NS(=O)(=O)c4ccc(F)c(F)c4)cc3)CC2)cc1	M1 ag 2.3 (no result: AP complement, mHtt clearance) | M1 agonist conf inactive | M4 ag counter inactive
CC(C)C(c1nnnn1C1CCCCC1)N1CCN(c2ncccn2)CC1 (centres undefined)	M1 ag 4.37 (no result: mHtt clearance) | M1 agonist conf inactive | M4 ag counter inactive
CCN1C(=O)c2ccccc2S(=O)(=O)c2ccc(C(=O)NCc3cccnc3)cc21	none
CC(C)(C)c1cc(-c2ccco2)c(C#N)c(SCC#N)n1	none
CC(C)c1cc(CN2CCN(CCC#N)CC2)cc(C(C)C)c1O	M1 ag 27 (no result: mHtt clearance) | M1 agonist conf inactive | M4 ag counter inactive
CC1=C(C#N)C(=O)N(C)C(C)(C)C1	M1 ag 19.3 (no result: mHtt clearance) | M1 agonist conf inactive | M4 ag counter inactive
COc1ccc(S(=O)(=O)Cc2ccc(C(=O)N3CCN(c4cccc(C)c4)C(C)C3)o2)cc1 (centres undefined)	M1 ag 3.4 (no result: mHtt clearance) | M1 agonist conf inconclusive | M4 ag counter inactive
Cc1ccc2[nH]c(=O)c(CN(Cc3ccccc3Cl)C(=O)N3CCOCC3)cc2c1	M1 ag 2.24 | M1 agonist conf -29 | M4 ag counter -81.6
Cc1nn(CC(=O)N(C)C)c(=O)c2ccccc12	M1 ag 4.2 (no result: AP complement, mHtt clearance) | M1 agonist conf inactive | M4 ag counter inactive
Cc1cc(-n2c(C)cc(C(=O)CSc3nnc4sc5ccccc5n34)c2C)no1	none
CC1CN(c2ccc(Oc3ccccc3)cc2)c2nc3c(c(=O)n(CC(N)=O)c(=O)n3C)n2C1 (centres undefined)	none (no result: mHtt clearance)
Cc1ccc(NC(=O)Cc2nn(C)c(=O)c3ccccc23)cc1F	M1 ag 5.5 (no result: D1 allo mod) | M1 agonist conf inactive | M4 ag counter inconclusive
O=C(CN(Cc1cccs1)C(=O)CN1C(=O)COc2ccccc21)NCc1ccco1	none
O=C(CN1C(=O)CNC1=O)Nc1cccc(C(F)(F)F)c1	none (no result: mHtt clearance)
O=C(OCc1ccccc1Cl)c1ccc(-n2cnnc2)cc1	none
CCOC(=O)CC(=O)CSc1nc(C)cc(-c2cccnc2)c1C#N	none
COCc1cc(C)nc2sc(C(=O)OC)c(N)c12	M1 ag 4.38 | M1 agonist conf inactive | M4 ag counter inactive
CCCCN(C)CCCNC(=O)CS(=O)Cc1nc(-c2ccc(OC)c(OC)c2)oc1C (centres undefined)	none
COc1ccc(C2C(C#N)=C(N)N3C(=C2C#N)Sc2ccccc23)cc1 (centres undefined)	M1 ag 46.1 (no result: mHtt clearance) | M1 agonist conf 131 | M4 ag counter inactive
CC1(C)CC(=O)C2=C(C1)OC(N)=C(C#N)C21CCN(Cc2ccccc2)CC1	M1 ag 6.94 (no result: mHtt clearance) | M1 agonist conf inactive | M4 ag counter inactive
CCOc1ccc(OCC)c(-c2c(=O)n(OCc3ccc(C(C)(C)C)cc3)c3ccccc3[n+]2[O-])c1	none (no result: M1 ag, M1 antag, AP complement, D1 allo mod)
COc1cccc(-c2nnc3n2N=C(C(C)(C)C)CS3)c1	none (no result: D1 allo mod)
O=C(c1cc(-c2ccncc2)nc2ccc(Cl)cc12)N1CCN(C(=O)C2CCCO2)CC1 (centres undefined)	M1 ag 2.9 | M1 agonist conf inactive | M4 ag counter inactive
COc1ccc(S(=O)(=O)Cc2ccc(C(=O)N3CCN(c4ccc(Cl)cc4)CC3)o2)cc1	M1 ag 2.3 | M1 agonist conf inactive | M4 ag counter inactive
CC(=NC1CCCCC1)C1=C(O)c2ccccc2C1=O	none (no result: AP complement, mHtt clearance)
CCN1CCN(C(=O)C2CCN(Cc3nc(-c4ccc(Cl)cc4)oc3C)CC2)CC1	none (no result: mHtt clearance)
Cc1cc2ncn(/N=C/c3cc(Br)ccc3O)c2cc1C	none
Cc1cc(C(=O)CSc2nc3ccccc3c(=O)n2C)c(C)n1Cc1ccc2c(c1)OCO2	M1 ag 5.7 (no result: mHtt clearance) | M1 agonist conf inactive | M4 ag counter inactive
CCOc1ccc2[nH]c(=O)c(CN(CCO)C(=O)c3ccccc3F)cc2c1	none
COc1cc(C2C(C(=O)c3ccco3)=C(O)C(=O)N2CCc2ccccc2)ccc1O (centres undefined)	M1 ag 88.9 (no result: D1 allo mod, mHtt clearance) | M1 agonist conf inactive | M4 ag counter inactive
O=c1c2c([nH]c3ccc(Br)cc13)CCCC2	none (no result: mHtt clearance)
CCCCCC(=O)Nc1ccc(N2CCN(S(C)(=O)=O)CC2)cc1	M1 ag -2.3 (no result: mHtt clearance) | M1 agonist conf inactive | M4 ag counter inactive
Cc1ccc(CCNc2ccccc2C)cn1	none (no result: M1 ag, M1 antag, AP complement, D1 allo mod)
O=C(Nc1cccnc1)C1CC(c2ccc(Cl)c(Cl)c2)=NO1 (centres undefined)	M1 ag -2.62 (no result: D1 allo mod) | M1 agonist conf inactive | M4 ag counter inactive
COc1ccc(C2C(C(C)=O)=C(C)N=c3s/c(=C/c4ccc5c(c4)OCO5)c(=O)n32)cc1 (centres undefined)	M1 ag 3.85 | M1 agonist conf inactive | M4 ag counter inactive
CCN(C(=O)c1cnc(N2CCN(c3ncccn3)CC2)c2ccccc12)c1cccc(Cl)c1	M1 ag 3.32 (no result: mHtt clearance) | M1 agonist conf inactive | M4 ag counter inconclusive
CN(CC(=O)NC1CCCCCCC1)S(=O)(=O)c1cccc2cccnc12	none (no result: D1 allo mod)
C=CCc1ccccc1OCC(O)CN1CCN(Cc2ccc3c(c2)OCO3)CC1 (centres undefined)	M1 ag 6.9, M1 antag -5.4, D1 allo mod -5.8 | M1 agonist conf inactive | M4 ag counter inactive
Cc1ccccc1CN(c1ccc(C(=O)N2CCCC2)cc1)S(C)(=O)=O	M1 ag 3.2 (no result: mHtt clearance) | M1 agonist conf inactive | M4 ag counter inactive
